From ChEMBL document CHEMBL3407460, “Synthesis of novel thiazole-based 8,9-dihydro-7H-pyrimido[4,5-b][1,4]diazepines as potential antitumor and antifungal agents” (2015)
In brackets after ≈: the same amount, converted by molar mass.

Columns and labels:
Format in all cases: functional
Candida albicans [1] = test: Antifungal activity against Candida albicans ATCC 10231 assessed as growth inhibition at 62.5 ug/ml after 48 hrs by broth microdilution method; settings: ATCC 10231, 48 h
Outline: (§1)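 CLSI M27-A3 broth microdilution in RPMI-1640. Compound stocks were made in DMSO (final at most 1%) and tested at final levels of 250 to 0.98. Inoculum was 1–5 × 10^3 CFU/mL, incubated 48 h at 30 °C in a moist, dark chamber. Growth and sterility control wells were included.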

Candida albicans [2] = test: Antifungal activity against Candida albicans ATCC 10231 assessed as growth inhibition at 125 ug/ml after 48 hrs by broth microdilution method; settings: ATCC 10231, 48 h; outline: as §1
Cryptococcus neoformans [3] = test: Antifungal activity against Cryptococcus neoformans IM 031631 clinical isolate after 48 hrs by broth microdilution method; settings: IM 031631, 48 h
Outline: (§2)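 Clinical isolates from the Malbrán Institute were grown on Sabouraud-chloramphenicol agar for 48 h at 30 °C, kept on Sabouraud-dextrose agar and subcultured every 15 days. M27-A3 RPMI-1640 microdilution used 1–5 × 10^3 CFU/mL, 48 h at 30 °C, OD405 read, triplicate. Endpoints MIC100, MIC80 and MIC50 were taken from % inhibition dose-response curves.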

Cryptococcus neoformans [4] = test: Antifungal activity against Cryptococcus neoformans IM 031706 clinical isolate after 48 hrs by broth microdilution method; settings: IM 031706, 48 h
Outline: (§3)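 Clinical isolates from the Malbrán Institute were grown on Sabouraud-chloramphenicol agar for 48 h at 30 °C, kept on Sabouraud-dextrose agar and subcultured every 15 days. Endpoints MIC100, MIC80 and MIC50 were taken from % inhibition dose-response curves.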

Cryptococcus neoformans [5] = test: Antifungal activity against Cryptococcus neoformans ATCC 32264 after 48 hrs by broth microdilution method; settings: ATCC 32264, 48 h
Candida albicans [6] = test: Antifungal activity against Candida albicans ATCC 10231 assessed as growth inhibition at 250 ug/ml after 48 hrs by broth microdilution method; settings: ATCC 10231, 48 h; outline: as §1
Candida albicans [7] = test: Antifungal activity against Candida albicans ATCC 10231 assessed as growth inhibition at 31.25 ug/ml after 48 hrs by broth microdilution method; settings: ATCC 10231, 48 h; outline: as §1
Cryptococcus neoformans [8] = test: Antifungal activity against Cryptococcus neoformans ATCC 32264 assessed as growth inhibition at 250 ug/ml after 48 hrs by broth microdilution method; settings: ATCC 32264, 48 h; outline: as §1
Candida albicans [9] = test: Antifungal activity against Candida albicans ATCC 10231 assessed as growth inhibition at 15.62 ug/ml after 48 hrs by broth microdilution method; settings: ATCC 10231, 48 h; outline: as §1
Cryptococcus neoformans [10] = test: Antifungal activity against Cryptococcus neoformans IM 00319 clinical isolate after 48 hrs by broth microdilution method; settings: IM 00319, 48 h; outline: as §3
Cryptococcus neoformans [11] = test: Antifungal activity against Cryptococcus neoformans ATCC 32264 assessed as growth inhibition at 125 ug/ml after 48 hrs by broth microdilution method; settings: ATCC 32264, 48 h; outline: as §1
Cryptococcus neoformans [12] = test: Antifungal activity against Cryptococcus neoformans ATCC 32264 assessed as growth inhibition at 15.62 ug/ml after 48 hrs by broth microdilution method; settings: ATCC 32264, 48 h; outline: as §1
Candida albicans [13] = test: Antifungal activity against Candida albicans ATCC 10231 assessed as growth inhibition at 7.81 ug/ml after 48 hrs by broth microdilution method; settings: ATCC 10231, 48 h; outline: as §1
Cryptococcus neoformans [14] = test: Antifungal activity against Cryptococcus neoformans IM 052470 clinical isolate after 48 hrs by broth microdilution method; settings: IM 052470, 48 h; outline: as §3
Cryptococcus neoformans [15] = test: Antifungal activity against Cryptococcus neoformans IM 042074 clinical isolate after 48 hrs by broth microdilution method; settings: IM 042074, 48 h; outline: as §2
Cryptococcus neoformans [16] = test: Antifungal activity against Cryptococcus neoformans ATCC 32264 assessed as growth inhibition at 7.81 ug/ml after 48 hrs by broth microdilution method; settings: ATCC 32264, 48 h; outline: as §1
Cryptococcus neoformans [17] = test: Antifungal activity against Cryptococcus neoformans IM 983036 clinical isolate after 48 hrs by broth microdilution method; settings: IM 983036, 48 h; outline: as §2
Cryptococcus neoformans [18] = test: Antifungal activity against Cryptococcus neoformans IM 983040 clinical isolate after 48 hrs by broth microdilution method; settings: IM 983040, 48 h; outline: as §2
Cryptococcus neoformans [19] = test: Antifungal activity against Cryptococcus neoformans ATCC 32264 assessed as growth inhibition at 3.9 ug/ml after 48 hrs by broth microdilution method; settings: ATCC 32264, 48 h; outline: as §1
Cryptococcus neoformans [20] = test: Antifungal activity against Cryptococcus neoformans IM 961951 clinical isolate after 48 hrs by broth microdilution method; settings: IM 961951, 48 h; outline: as §2
Cryptococcus neoformans [21] = test: Antifungal activity against Cryptococcus neoformans IM 972724 clinical isolate after 48 hrs by broth microdilution method; settings: IM 972724, 48 h; outline: as §2
Cryptococcus neoformans [22] = test: Antifungal activity against Cryptococcus neoformans IM 972751 clinical isolate after 48 hrs by broth microdilution method; settings: IM 972751, 48 h; outline: as §2
Candida albicans [23] = test: Antifungal activity against Candida albicans ATCC 10231 assessed as growth inhibition at 3.9 ug/ml after 48 hrs by broth microdilution method; settings: ATCC 10231, 48 h; outline: as §1
Cryptococcus neoformans [24] = test: Antifungal activity against Cryptococcus neoformans ATCC 32264 assessed as growth inhibition at 31.25 ug/ml after 48 hrs by broth microdilution method; settings: ATCC 32264, 48 h; outline: as §1
Cryptococcus neoformans [25] = test: Antifungal activity against Cryptococcus neoformans ATCC 32264 assessed as growth inhibition at 62.5 ug/ml after 48 hrs by broth microdilution method; settings: ATCC 32264, 48 h; outline: as §1

Nc1nc(N)c2c(n1)NC(c1sc(Cl)nc1Cl)CC(c1ccccc1)=N2 (configuration not stated)
inhibition at 62.5 µg/mL (Candida albicans [1]): 100% | inhibition at 125 µg/mL (Candida albicans [2]): 100% | MFC (Cryptococcus neoformans [3]): 62.5 µg/mL (≈ 154 µM) | MIC50 (Cryptococcus neoformans [3]): 31.2 µg/mL (≈ 76.8 µM) | MIC80 (Cryptococcus neoformans [3]): 31.2 µg/mL (≈ 76.8 µM) | MIC (Cryptococcus neoformans [3]; read-out: MIC100): 62.5 µg/mL (≈ 154 µM) | MFC (Cryptococcus neoformans [4]): 62.5 µg/mL (≈ 154 µM) | MIC50 (Cryptococcus neoformans [4]): 31.2 µg/mL (≈ 76.8 µM) | MIC80 (Cryptococcus neoformans [4]): 31.2 µg/mL (≈ 76.8 µM) | MIC (Cryptococcus neoformans [4]; read-out: MIC100): 62.5 µg/mL (≈ 154 µM) | MFC (Cryptococcus neoformans [5]): 31.2 µg/mL (≈ 76.8 µM) | MIC50 (Cryptococcus neoformans [5]): 15.6 µg/mL (≈ 38.4 µM) | MIC80 (Cryptococcus neoformans [5]): 31.2 µg/mL (≈ 76.8 µM) | MIC (Cryptococcus neoformans [5]; read-out: MIC100): 31.2 µg/mL (≈ 76.8 µM) | inhibition at 250 µg/mL (Candida albicans [6]): 100% | inhibition at 31.25 µg/mL (Candida albicans [7]): 100% | inhibition at 250 µg/mL (Cryptococcus neoformans [8]): 100% | inhibition at 15.62 µg/mL (Candida albicans [9]): 62% | MFC (Cryptococcus neoformans [10]): 62.5 µg/mL (≈ 154 µM) | MIC50 (Cryptococcus neoformans [10]): 31.2 µg/mL (≈ 76.8 µM) | MIC80 (Cryptococcus neoformans [10]): 31.2 µg/mL (≈ 76.8 µM) | MIC (Cryptococcus neoformans [10]; read-out: MIC100): 62.5 µg/mL (≈ 154 µM) | inhibition at 125 µg/mL (Cryptococcus neoformans [11]): 74.3% | inhibition at 15.62 µg/mL (Cryptococcus neoformans [12]): 2.53% | inhibition at 7.81 µg/mL (Candida albicans [13]): 21.5% | MFC (Cryptococcus neoformans [14]): 62.5 µg/mL (≈ 154 µM) | MIC50 (Cryptococcus neoformans [14]): 7.8 µg/mL (≈ 19.2 µM) | MIC80 (Cryptococcus neoformans [14]): 31.2 µg/mL (≈ 76.8 µM) | MIC (Cryptococcus neoformans [14]; read-out: MIC100): 62.5 µg/mL (≈ 154 µM) | MFC (Cryptococcus neoformans [15]): 62.5 µg/mL (≈ 154 µM) | MIC50 (Cryptococcus neoformans [15]): 15.6 µg/mL (≈ 38.4 µM) | MIC80 (Cryptococcus neoformans [15]): 31.2 µg/mL (≈ 76.8 µM) | MIC (Cryptococcus neoformans [15]; read-out: MIC100): 31.2 µg/mL (≈ 76.8 µM) | inhibition at 7.81 µg/mL (Cryptococcus neoformans [16]): 0% | MFC (Cryptococcus neoformans [17]): 31.2 µg/mL (≈ 76.8 µM) | MIC50 (Cryptococcus neoformans [17]): 15.6 µg/mL (≈ 38.4 µM) | MIC80 (Cryptococcus neoformans [17]): 31.2 µg/mL (≈ 76.8 µM) | MIC (Cryptococcus neoformans [17]; read-out: MIC100): 31.2 µg/mL (≈ 76.8 µM) | MFC (Cryptococcus neoformans [18]): 62.5 µg/mL (≈ 154 µM) | MIC50 (Cryptococcus neoformans [18]): 7.8 µg/mL (≈ 19.2 µM) | MIC80 (Cryptococcus neoformans [18]): 31.2 µg/mL (≈ 76.8 µM) | MIC (Cryptococcus neoformans [18]; read-out: MIC100): 31.2 µg/mL (≈ 76.8 µM) | inhibition at 3.9 µg/mL (Cryptococcus neoformans [19]): 0% | MFC (Cryptococcus neoformans [20]): 31.2 µg/mL (≈ 76.8 µM) | MIC50 (Cryptococcus neoformans [20]): 15.6 µg/mL (≈ 38.4 µM) | MIC80 (Cryptococcus neoformans [20]): 31.2 µg/mL (≈ 76.8 µM) | MIC (Cryptococcus neoformans [20]; read-out: MIC100): 31.2 µg/mL (≈ 76.8 µM) | MFC (Cryptococcus neoformans [21]): 31.2 µg/mL (≈ 76.8 µM) | MIC50 (Cryptococcus neoformans [21]): 15.6 µg/mL (≈ 38.4 µM) | MIC80 (Cryptococcus neoformans [21]): 31.2 µg/mL (≈ 76.8 µM) | MIC (Cryptococcus neoformans [21]; read-out: MIC100): 31.2 µg/mL (≈ 76.8 µM) | MFC (Cryptococcus neoformans [22]): 62.5 µg/mL (≈ 154 µM) | MIC50 (Cryptococcus neoformans [22]): 31.2 µg/mL (≈ 76.8 µM) | MIC80 (Cryptococcus neoformans [22]): 31.2 µg/mL (≈ 76.8 µM) | MIC (Cryptococcus neoformans [22]; read-out: MIC100): 62.5 µg/mL (≈ 154 µM) | inhibition at 3.9 µg/mL (Candida albicans [23]): 4.92% | inhibition at 31.25 µg/mL (Cryptococcus neoformans [24]): 7% | inhibition at 62.5 µg/mL (Cryptococcus neoformans [25]): 21.8%

Nc1nc(N)c2c(n1)NC(c1sc(Cl)nc1Cl)CC(c1ccc(F)cc1)=N2 (configuration not stated)
inhibition at 62.5 µg/mL (Candida albicans [1]): 43.3% | inhibition at 125 µg/mL (Candida albicans [2]): 51.7% | inhibition at 250 µg/mL (Candida albicans [6]): 59.9% | inhibition at 31.25 µg/mL (Candida albicans [7]): 21.3% | inhibition at 250 µg/mL (Cryptococcus neoformans [8]): 25.5% | inhibition at 15.62 µg/mL (Candida albicans [9]): 17.9% | inhibition at 125 µg/mL (Cryptococcus neoformans [11]): 24.6% | inhibition at 15.62 µg/mL (Cryptococcus neoformans [12]): 7.17% | inhibition at 7.81 µg/mL (Candida albicans [13]): 0% | inhibition at 7.81 µg/mL (Cryptococcus neoformans [16]): 5.01% | inhibition at 3.9 µg/mL (Cryptococcus neoformans [19]): 3.83% | inhibition at 3.9 µg/mL (Candida albicans [23]): 0% | inhibition at 31.25 µg/mL (Cryptococcus neoformans [24]): 11% | inhibition at 62.5 µg/mL (Cryptococcus neoformans [25]): 12.8%
